S1P1 ag-PAM = activates or potentiates agonism at human S1P1 receptor; P21453; S1P1 CRE-bla cells, forskolin, beta-lactamase FRET, potentiator mode; S1P1 agonist co-added at EC20, 2 nM; 100% = saturating reference agonist, 0% = basal; activation, % at 9.5 µM; 56,000 tested, 0.57% active; AID 449;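 active = activation above a cutoff set at the mean activation of all tested compounds plus 3 SD, cut at about 54% in these data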;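 note: forskolin at 4 µM as EC80 and the EC20 agonist is SEW2871; 100% = SEW2871 at its EC100 plus forskolin at EC80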
5HT1E ag = activates the human 5-HT1E serotonin receptor; CHO 5-HT1E Ga15 NFAT-bla reporter, FRET; 0% DMSO wells, 100% control agonist wells; 65,000 tested, 0.69% active; activation, % at 6 µM; P28566;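 active = activation above a set limit, the screen-wide mean activation plus 3 SD, cut at about 8.5% in these data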;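 note: 100% = positive control agonist at 1 µM giving full maximal response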
S1P3 agonist = S1P3 (human) receptor agonism | S1P3 NFAT-BLA reporter cells, FRET ratio; relative to 1 µM S1P, basal subtracted | AID 373 | activation, % at 4.5 µM | 60,000 tested, 0.1% active;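 active = activation above the screen-wide mean plus 3 SD, cut at about 4.5% in these data, passing the limit was not always enough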
Target sequence (Q99500 whole entry, looked up): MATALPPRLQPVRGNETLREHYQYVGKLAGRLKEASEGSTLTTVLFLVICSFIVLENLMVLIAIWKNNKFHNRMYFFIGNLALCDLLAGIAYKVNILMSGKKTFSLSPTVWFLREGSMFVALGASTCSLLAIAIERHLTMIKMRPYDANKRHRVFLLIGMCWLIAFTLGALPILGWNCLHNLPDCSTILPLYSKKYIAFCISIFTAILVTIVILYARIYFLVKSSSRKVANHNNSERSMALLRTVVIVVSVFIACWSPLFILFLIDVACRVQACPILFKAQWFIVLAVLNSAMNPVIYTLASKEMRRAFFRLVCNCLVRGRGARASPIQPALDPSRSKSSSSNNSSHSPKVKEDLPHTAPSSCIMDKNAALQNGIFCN
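Benchmarks: high control 1 µM S1P / System: stable CHO line with human S1P3, Gα16, NFAT-BLA reporter / Dosing: single compound concentration, 4.5 µM final / Timing: 4 h compound at 37 °C, 2 h substrate at RT / Measured by: FRET β-lactamase substrate fluorescence, excitation 405 nm, 460/535 nm emission ratio, background-subtracted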
5HT1a ag = agonists of human 5-HT1a serotonin receptor; P08908; AID 567; CHO 5-HT1a Ga15 NFAT-bla reporter, FRET ratio; 0% basal, 100% maximal reference agonist; activation, % at 10 µM; 65,000 tested, 0.56% active;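 active = activation above the screen-wide mean activation plus 3 SD, cut at about 19% in these data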;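 note: 0% = DMSO wells and 100% = 5-CT at EC100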
HTR1E antagonist = blocks the human 5-HT1E serotonin receptor | CHO 5-HT1E Ga15 NFAT-bla reporter, FRET, antagonist | 65,000 tested, 0.99% active | AID 571 | P28566 | inhibition, % at 6 µM;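 active = inhibition above a set limit, the mean inhibition across every tested compound plus 3 SD, cut at about 29% in these data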;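 note: signal is the 460 over 535 nm emission ratio of beta-lactamase substrate; 0% = agonist plus DMSO wells and 100% = wells without agonist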
5HT1a antag = antagonists of human 5-HT1a serotonin receptor; 62,000 tested, 0.68% active; P08908; CHO 5-HT1a Ga15 NFAT-bla reporter, antagonist mode; inhibition, % at 10 µM;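 active = inhibition above the mean of all tested compounds plus 3 SD, cut at about 43% in these data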;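 note: receptor stimulated by 5-CT agonist at 100 nM near EC80; beta-lactamase reporter measured by ratiometric fluorescence of a cleavable substrate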
The depositor's hits bear a star; · = not tested or not shown. Shown are actives, neighbours in structure and some others; about 3% of the full set was active somewhere.

SMILES	S1P1 ag-PAM	5HT1E ag	S1P3 agonist	5HT1a ag	HTR1E antagonist	5HT1a antag
CCOc1ccc(N(CC(=O)Nc2ccc(C)c(C)c2)S(=O)(=O)c2c(C)noc2C)cc1	28	0	-2	0	6	18
O=S(=O)(NC1CC1)c1ccc(S(=O)(=O)N2CCCC3(CCCCC3)C2)cc1	-2	0	0	3	29*	1
CSc1ncccc1C(=O)OCC(=O)NC1CCS(=O)(=O)C1 (stereo not given)	5	-1	0	21*	8	-2
CCOC(=O)c1cc2sccc2n1CC(=O)N1CCc2ccccc21	·	1	·	-1	44*	25
O=S(=O)(Nc1cccc2cccnc12)c1ccc(S(=O)(=O)N2CCCC2)cc1	23	-1	0	-1	32*	30
CNC(=O)CN(C1CCCCC1)S(=O)(=O)c1ccc(F)cc1	-5	1	0	42*	-3	4
CCOc1ccc(NC(=O)C2CSC(c3ccncc3)=N2)cc1 (stereo not given)	12	0	-1	3	7	-2
Cc1onc(-c2ccccc2)c1C(=O)NC(C)C1CCCO1 (stereo not given)	13	-1	0	-5	16	8
O=C(Nc1nc(=O)c2ccccc2s1)c1ccccc1	-7	0	-3	0	3	·
CCOC(=O)c1cc2ccc(OC(=O)c3ccco3)cc2oc1=O	-291	81*	28*	296*	-102	-308
C=C(C)Cn1c(CCCNC(=O)C(C)(C)C)nc2ccccc21	·	0	·	-1	-1	8
N#CCCn1c2ccccc2c2nc3ccccc3nc21	-54	0	0	2	38*	-9
Cn1c(=O)cc(OCCCC(=O)NCCN2CCN(c3ccccc3F)CC2)c2ccccc21	-14	0	0	0	-1	23
C[N+]1=C2CCCCCN2C(O)(c2ccccc2)C1 (stereo not given)	1	51*	0	20*	-3	-2
CCn1c(SCC(=O)N2CCN(c3ccccc3F)CC2)nnc1-c1ccoc1C	5	0	0	0	3	-5
O=S(=O)(c1ccccc1)N1CCN(Cc2cccc(Cl)c2)CC1	-14	0	0	-2	-4	-15
O=C1CCCC(O)=C1C=Nc1ccc(O)cc1	-10	-1	-3	-1	15	43*
Cc1ccc(C(C)C)c(OCc2ccc(-c3nnco3)cc2)c1	98*	-1	-2	-1	16	10
CC(C)NC(=O)c1ccccc1NC(=O)CN(c1ccc2c(c1)OCO2)S(C)(=O)=O	-1	0	0	-1	-2	-4
COC(=O)CC1Oc2ccccc2N(Cc2ccccc2)C1=O (stereo not given)	-20	0	-1	-2	-15	0
CCC(C)[C@@H](NC(=O)OC(C)(C)C)c1nnc(S(=O)(=O)Cc2cccc(C)c2)o1 (stereo not given in full)	41	2	-1	4	-4	51*
O=c1c2ccccc2nc(-c2ccco2)n1Cc1ccccc1	·	0	·	1	-2	3
CCN1C=C(C(=O)OC)C(c2cccc(C)c2)C(C(=O)OC)=C1	·	6	·	20*	-5	-19
CC(=O)N1CCc2cc(S(=O)(=O)NCCC3=CCCCC3)ccc21	·	0	·	0	6	12
O=C(Nc1ccc(Cl)cc1)N1CCC(c2nc(-c3ccc(F)cc3)no2)CC1	57*	0	-1	-2	22	47*
SMILES	S1P1 ag-PAM	5HT1E ag	S1P3 agonist	5HT1a ag	HTR1E antagonist	5HT1a antag
Cc1cc(C(=O)CSc2nc(N)cc(N)n2)c(C)n1CCc1ccc(F)cc1	31	0	0	3	4	-10
O=C(Nc1cccc(NC(=O)c2nccc3ccccc23)c1)c1ccco1	-1	0	-1	1	4	4
CSC1=NCCN1C(=O)c1ccc2c(c1)OCO2	-6	0	-1	0	2	0
C/C(N)=C(/C#N)C(=O)CSc1nnc(Nc2c(C)cccc2C)s1	-14	-1	0	-1	-3	3
Cc1ccc(C2/C(=C(\O)c3ccc4c(c3)OCCO4)C(=O)C(=O)N2CCCN(C)C)o1 (stereo not given)	-3	-1	0	2	13	·
Cc1nc(N2CCN(S(=O)(=O)c3cccc4nonc34)CC2)c2c3c(sc2n1)CCCC3	-4	0	0	0	-3	11
CC(C)c1ccc(OCc2nc(-c3ccccn3)no2)c(Br)c1	86*	1	-2	5	-13	-20
COc1ccc(N(CC(=O)NC2CCCC2)C(=O)Cn2nnc(-c3ccc(C)cc3)n2)cc1OC	6	54*	-1	-1	6	6
CCOC(=O)c1sc2c(c1C)C(c1cccs1)C1=C(CCCC1=O)N2 (stereo not given)	-94	6	1	22*	6	-4
COc1ccccc1NC(=O)CSc1nnc(-c2ccncc2)n1CC1CCCO1 (stereo not given)	-3	-1	0	37*	-5	-15
COc1ccc(CCn2c(C)cc(C(=O)CSc3nnnn3C)c2C)cc1	7	-1	14*	3	6	1
Cc1c(-c2ccc(F)cc2)nc(N)c(C#N)c1-c1ccco1	-49	0	0	4	29*	-22
O=C(CSc1cccc2cccnc12)N1CCCC1	46	0	0	-1	42*	17
CC1(C)CC(=O)C2=C(C1)NC(SCC(=O)Nc1ccccc1)=C(C#N)C2c1ccco1 (stereo not given)	14	0	-1	-2	33*	38
COc1cccc(CN(Cc2ccco2)C(c2ccc(F)cc2)c2nnnn2C(C)(C)C)c1 (stereo not given)	-10	-1	-2	-3	1	46*
CCN(CC)c1ccc(NC(=O)C2CCCN(S(=O)(=O)c3cccnc3)C2)c(C)c1 (stereo not given)	14	0	-1	0	32*	-4
COc1ccccc1N1CCN(C(=O)C2c3ccccc3Oc3ccccc32)CC1	17	-1	-1	-3	42*	55*
CCn1c2ccccc2c2nc3ccccc3nc21	-82	0	1	1	32*	-9
CCOc1ccc(C)cc1S(=O)(=O)NC1CCCCC1	32	0	-1	-2	7	17
CC(C)C(OC(=O)c1cccs1)C(=O)NCc1cccs1 (stereo not given)	7	-1	0	-2	-2	8
Cc1cccc(N2CCN(C(=O)C3CCCN(S(=O)(=O)c4cccc5cccnc45)C3)CC2)c1C (stereo not given)	66	18*	-1	5	0	6
